Series [1] in a line: Selectivity index, IC50 for african green monkey Vero cells to IC50 for Plasmodium falciparum D6. In kind it is functional. The procedure, abridged: (§1)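 Selectivity index is the cytotoxicity IC50 in Vero cells divided by the antimalarial IC50 against the stated P. falciparum clone (D6 or W2).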
In series [2] the test system is Plasmodium falciparum. In words: Antimalarial activity against Plasmodium falciparum D6 assessed as plasmodial LDH activity after 72 hrs. In kind it is functional, organism-based. The method in brief:
(§2)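 P. falciparum D6 (chloroquine-sensitive) and W2 (chloroquine-resistant) clones screened in vitro alongside Vero cytotoxicity, up to a highest concentration of 12.5; IC50 determined.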

Series [3] relates to Plasmodium falciparum. In words: Antimalarial activity against Plasmodium falciparum W2 assessed as plasmodial LDH activity after 72 hrs. The class given is functional, organism-based. The procedure, abridged: as §2
A short description of series [4]: Selectivity index, IC50 for african green monkey Vero cells to IC50 for Plasmodium falciparum W2. The class given is functional. The procedure, abridged: as §1
Series [5] has as its system Vero. Put plainly: Cytotoxicity against african green monkey Vero cells at 12.5 uM. The class given is cell-based. To be noted: chlorocebus sabaeus. The method in brief: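 Mammalian kidney Vero cells screened in vitro for cytotoxicity, in parallel with the antimalarial screen, up to a highest concentration of 12.5.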
Where [6] appears, read: Plasmodium falciparum, D6, 72 h, read-out: IC50.
Where [7] appears, read: Plasmodium falciparum, W2, 72 h, read-out: IC50.

Turning to `CC(C)c1ccc(C2OOC(c3ccc(CO)cc3)OO2)cc1` (stereo not given), the “Ratio IC50” value in series [1] is reported as greater than 7.4; in series [4], greater than 7.9. Moreover, the results for the IC50 in series [2] (setting [6]) and in series [3] (setting [7]) were 2.02 µM and 1.89 µM, respectively. Also, the Activity result in series [5] was “Non-toxic”.

Turning to `Cc1ccc(C2OOC(c3ccc(C(=O)NCCCNc4ccnc5cc(Cl)ccc45)cc3)OO2)cc1` (stereo not given), the figures for the “Ratio IC50” value in series [1] and in series [4] were greater than 7.7 and greater than 4.3, respectively. Further, the IC50 (usually the concentration needed to halve the response being measured) in series [2] (setting [6]) amounted to 1.19 µM; in series [3] (setting [7]), 2.11 µM. In addition, the Activity result in series [5] was “Non-toxic”.

With `CCN(CC)CCCC(C)Nc1ccnc2cc(Cl)ccc12` (stereo not given) [CHLOROQUINE], the Activity result in series [5] is “Non-toxic”.

As for `C[C@@H]1CC[C@H]2[C@@H](C)C(=O)O[C@@H]3O[C@@]4(C)CC[C@@H]1[C@]32OO4` [ARTEMISININ], the entries for the “Ratio IC50” value in series [1] and in series [4] were greater than 500 and greater than 670, respectively. For the same compound, the IC50 in series [2] (setting [6]) was determined as 0.03 µM; in series [3] (setting [7]), 0.025 µM. The Activity result in series [5] is “Non-toxic”.

`Cc1ccc(C2OOC(c3ccc(/C=N\c4ccc(Cl)cc4)cc3)OO2)cc1` (stereo not given): the “Ratio IC50” value in series [1] and in series [4] was greater than 8.2 in each case. Also, the IC50 in series [2] (setting [6]) and in series [3] (setting [7]) was 1.46 µM throughout. In series [5], the Activity entry is given as “Non-toxic”.

In the case of `Cc1ccc(C2OOC(c3ccc(C(=O)NCCO)cc3)OO2)cc1` (stereo not given), the IC50 entry in series [2] and in series [3] was “Not Active” throughout. Also, in series [5], the Activity result is “Non-toxic”.

Turning to `Cc1ccc(C2OOC(c3ccc(/C=N/Cc4ccccc4)cc3)OO2)cc1` (stereo not given), the “Ratio IC50” value in series [1] is recorded as greater than 2.6; in series [4], greater than 2. In addition, the IC50 in series [2] (setting [6]) was found to be 4.8 µM; in series [3] (setting [7]) it was 6.4 µM. Besides, the Activity entry in series [5] is “Non-toxic”.

Regarding `Cc1ccc(C2OOC(c3ccc(CNc4ccc(C(C)C)cc4)cc3)OO2)cc1` (stereo not given), the figures for the “Ratio IC50” value in series [1] and in series [4] were greater than 4.9 and greater than 3.7, respectively. Also, the concentration for half-maximal inhibition (IC50) in series [2] (setting [6]) was found to be 2.39 µM; in series [3] (setting [7]), 3.2 µM. Besides, the Activity result in series [5] is “Non-toxic”.

Take `Cc1ccc(C2OOC(c3ccc(C(=O)NCCCCCCO)cc3)OO2)cc1` (stereo not given): the IC50 entry in series [2] and in series [3] was “Not Active” each time. Besides, in series [5], the Activity entry is recorded as “Non-toxic”.

Consider `Cc1ccc(C2OOC(c3ccc(CNc4ccccc4Cl)cc3)OO2)cc1` (stereo not given), for which the entries for the “Ratio IC50” value in series [1] and in series [4] were greater than 4.8 and greater than 4.3, respectively. For the same compound, the IC50 was 2.51 µM in series [2] (setting [6]) and 2.76 µM in series [3] (setting [7]). The Activity entry in series [5] is listed as “Non-toxic”.

In the case of `CCCCNC(=O)c1ccc(C2OOC(c3ccc(CC)cc3)OO2)cc1` (stereo not given), the “Ratio IC50” value in series [1] was greater than 1.9; in series [4], greater than 1.8. The values for the half-inhibitory concentration (IC50) in series [2] (setting [6]) and in series [3] (setting [7]) were 6.73 µM and 6.99 µM, respectively. Moreover, in series [5], the Activity result is listed as “Non-toxic”.

For `Cc1ccc(C2OOC(c3ccc(CNc4ccccc4C)cc3)OO2)cc1` (stereo not given), the IC50 entry in series [2] and in series [3] was “Not Active” throughout. Further, the Activity result in series [5] is given as “Non-toxic”.

As to `Cc1ccc(C2OOC(c3ccc(CNc4cc(Cl)c(Cl)cc4Cl)cc3)OO2)cc1` (stereo not given), the figures for the “Ratio IC50” value in series [1] and in series [4] were greater than 1.2 and greater than 1.6, respectively. Also, the IC50 turned out to be 8.57 µM in series [2] (setting [6]) and 6.42 µM in series [3] (setting [7]). The Activity entry in series [5] is recorded as “Non-toxic”.

For the compound `Cc1ccc(C2OOC(c3ccc(/C=N/CCc4ccccc4)cc3)OO2)cc1` (stereo not given), the “Ratio IC50” value in series [1] was greater than 7.9; in series [4], greater than 8.2. Also, the results for the IC50 in series [2] (setting [6]) and in series [3] (setting [7]) were 1.54 µM and 1.49 µM, respectively. Moreover, in series [5], the Activity entry was “Non-toxic”.

As to `Cc1ccc(C2OOC(c3ccc(CNc4ccc(O)cc4)cc3)OO2)cc1` (stereo not given), the “Ratio IC50” value in series [1] and in series [4] was greater than 1.8 in each case. Also, the IC50 in series [2] (setting [6]) stood at 6.32 µM; in series [3] (setting [7]), 7.11 µM. The Activity entry in series [5] was “Non-toxic”.

For `Cc1ccc(C2OOC(c3ccc(/C=N\c4ccccc4S)cc3)OO2)cc1` (stereo not given), the “Ratio IC50” value is recorded as greater than 1.8 in series [1] and greater than 2.4 in series [4]. The IC50 in series [2] (setting [6]) is 6.86 µM; in series [3] (setting [7]), 5.08 µM. Besides, the Activity entry in series [5] is recorded as “Non-toxic”.

With `Cc1ccc(C2OOC(c3ccc(CNc4ccc(Br)cc4)cc3)OO2)cc1` (stereo not given), the “Ratio IC50” value in series [1] is listed as greater than 1.4; in series [4], greater than 2.2. Further, the IC50 in series [2] (setting [6]) turned out to be 7.69 µM; in series [3] (setting [7]), 4.97 µM. Besides, in series [5], the Activity result is recorded as “Non-toxic”.

For the compound `CCCc1ccc(NCc2ccc(C3OOC(c4ccc(C)cc4)OO3)cc2)cc1` (stereo not given), the “Ratio IC50” value in series [1] is greater than 2.3; in series [4], greater than 2.8. Moreover, the IC50 is 5.67 µM in series [2] (setting [6]) and 4.19 µM in series [3] (setting [7]). The Activity result in series [5] is “Non-toxic”.

Consider `Cc1ccc(C2OOC(c3ccc(C(=O)NCCc4ccccc4)cc3)OO2)cc1` (stereo not given), for which the “Ratio IC50” value in series [1] is given as greater than 4.3; in series [4], greater than 5.6. For the same compound, the IC50 in series [2] (setting [6]) stood at 2.71 µM; in series [3] (setting [7]), 2.09 µM. Moreover, the Activity entry in series [5] was “Non-toxic”.

Take `Cc1cccc(C2OOC(c3ccc(C=O)cc3)OO2)c1` (stereo not given): the IC50 entry in series [2] and in series [3] was “Not Active” throughout. The Activity entry in series [5] is listed as “Non-toxic”.

On to `Cc1ccc(NCc2ccc(C3OOC(c4ccc(C)cc4)OO3)cc2)cc1` (stereo not given), for which the IC50 result in series [2] and in series [3] was “Not Active” throughout. The Activity entry in series [5] is listed as “Non-toxic”.

In the case of `Cc1ccccc1C1OOC(c2ccc(CO)cc2)OO1` (stereo not given), the “Ratio IC50” value in series [1] is reported as greater than 7.7; in series [4] it was greater than 8.7. For the same compound, the IC50 worked out at 2.15 µM in series [2] (setting [6]) and 1.9 µM in series [3] (setting [7]). Also, the Activity entry in series [5] is “Non-toxic”.

Take `CCCCNC(=O)c1ccc(C2OOC(c3ccc(C)cc3)OO2)cc1` (stereo not given): the IC50 result in series [2] and in series [3] was “Not Active” throughout. The Activity entry in series [5] was “Non-toxic”.

As for `Cc1ccc(C2OOC(c3ccc(CNc4cccc5ccccc45)cc3)OO2)cc1` (stereo not given), the IC50 result in series [2] and in series [3] was “Not Active” in each case. For the same compound, the Activity result in series [5] is “Non-toxic”.

Regarding `CCCCCNC(=O)c1ccc(C2OOC(c3ccc(CC)cc3)OO2)cc1` (stereo not given), the IC50 result in series [2] and in series [3] was “Not Active” in each case. The Activity result in series [5] is recorded as “Non-toxic”.

`CCc1ccc(C2OOC(c3ccc(C(=O)O)cc3)OO2)cc1` (stereo not given): the IC50 entry in series [2] and in series [3] was “Not Active” in each case. For the same compound, the Activity entry in series [5] is given as “Non-toxic”.

For `Cc1ccc(C2OOC(c3ccc(C=O)cc3)OO2)cc1` (stereo not given), the IC50 result in series [2] and in series [3] was “Not Active” throughout. In series [5], the Activity entry is reported as “Non-toxic”.

As for `Cc1ccc(C2OOC(c3ccc(CNc4cccc(Cl)c4)cc3)OO2)cc1` (stereo not given), the IC50 result in series [2] and in series [3] was “Not Active” in each case. The Activity result in series [5] is listed as “Non-toxic”.

As for `Cc1ccccc1C1OOC(c2ccc(C=O)cc2)OO1` (stereo not given), the IC50 result in series [2] and in series [3] was “Not Active” in each case. The Activity entry in series [5] is on record as “Non-toxic”.

As to `Cc1ccc(C2OOC(c3ccc(C(=O)NCCCO)cc3)OO2)cc1` (stereo not given), the IC50 entry in series [2] and in series [3] was “Not Active” each time. In series [5], the Activity result is “Non-toxic”.

The values are drawn from ChEMBL document CHEMBL1795212, “Synthesis and in vitro antimalarial activity of tetraoxane-amine/amide conjugates” (Eur J Med Chem, 2011).
